Tests used:
[1] = Tmax in human at 400 mg, po bid on day 1 and 200 mg, po bid on day 2 and 3 measured after 3 days; type: ADME, organism-based; details: in vivo
Summary of the method: (§1)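 Healthy male volunteers. […] Plasma was sampled on days 3 and 30 at 0.5–12 h postdose. Samples were solid-phase extracted and assayed by LC/MS/MS (range 10 to 2,500 ng/ml). Cmax and Tmax were read directly from the data; AUC0-12 was noncompartmental.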

Homo sapiens [2] = assay: Toxicity in human assessed as mortality at 400 mg, po bid on day 1 and 200 mg, po bid on day 2 and 3 followed by 7 days of washout period then treated with ritonavir 400 mg, po for 10 days followed by 200 mg, po of drug coadministered with ritonavir 400 mg, po till day 30; type: organism-based; details: in vivo
Summary of the method: (§2)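 Healthy male subjects were followed for adverse events throughout dosing. Vital signs and 12-lead ECGs were recorded predose and 1, 3 and 8 h after the morning voriconazole dose on days 1, 3, 11, 15, 20, 21, 25 and 30. The baseline was the mean of triplicate day-1 predose ECGs. Safety data were summarized descriptively.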

[3] = Tmax in human at 400 mg, po bid on day 1 and 200 mg, po bid on day 2 and 3 followed by 7 days of washout period then treated with ritonavir 400 mg, po for 10 days followed by 200 mg, po of drug coadministered with 400 mg, po ritonavir till day 30; type: ADME, organism-based; details: in vivo; summary of the method: as §1
Homo sapiens [4] = assay: Toxicity in human assessed as mortality at 400 mg, po bid on day 1 and 200 mg, po bid on day 2 and 3 followed by 7 days of washout period then treated with ritonavir 100 mg, po for 10 days followed by 200 mg, po of drug coadministered with ritonavir 100 mg, po till day 30; type: organism-based; details: in vivo; summary of the method: as §2
[5] = Tmax in human at 400 mg, po bid on day 1 and 200 mg, po bid on day 2 and 3 followed by 7 days of washout period then treated with ritonavir 100 mg, po for 10 days followed by 200 mg, po of drug coadministered with 100 mg, po ritonavir till day 30; type: ADME, organism-based; details: in vivo; summary of the method: as §1
[6] = AUC (0 to 12 hrs) in human at 400 mg, po bid on day 1 and 200 mg, po bid on day 2 and 3 followed by 7 days of washout period then treated with ritonavir 400 mg, po for 10 days followed by 200 mg, po of drug coadministered with 400 mg, po ritonavir till day 30; type: ADME, organism-based; design: time < 12 hr, dose 400 mg, route oral; details: plasma; summary of the method: as §1
[7] = Cmax in human at 400 mg, po bid on day 1 and 200 mg, po bid on day 2 and 3 followed by 7 days of washout period then treated with ritonavir 100 mg, po for 10 days followed by 200 mg, po of drug coadministered with 100 mg, po ritonavir till day 30; type: ADME, organism-based; design: dose 400 mg, route oral; details: in vivo; summary of the method: as §1
Homo sapiens [8] = assay: Toxicity in human assessed as serious adverse events at 400 mg, po bid on day 1 and 200 mg, po bid on day 2 and 3 measured after 3 days; type: organism-based; details: in vivo, 72 h; summary of the method: as §2
[9] = Cmax in human at 400 mg, po bid on day 1 and 200 mg, po bid on day 2 and 3 followed by 7 days of washout period then treated with ritonavir 400 mg, po for 10 days followed by 200 mg, po of drug coadministered with 400 mg, po ritonavir till day 30; type: ADME, organism-based; design: dose 400 mg, route oral; details: in vivo; summary of the method: as §1
Homo sapiens [10] = assay: Toxicity in human assessed as serious adverse events at 400 mg, po bid on day 1 and 200 mg, po bid on day 2 and 3 followed by 7 days of washout period then treated with ritonavir 100 mg, po for 10 days followed by 200 mg, po of drug coadministered with ritonavir 100 mg, po till day 30; type: organism-based; details: in vivo; summary of the method: as §2
Homo sapiens [11] = assay: Toxicity in human assessed as serious adverse events at 400 mg, po bid on day 1 and 200 mg, po bid on day 2 and 3 followed by 7 days of washout period then treated with ritonavir 400 mg, po for 10 days followed by 200 mg, po of drug coadministered with ritonavir 400 mg, po till day 30; type: organism-based; details: in vivo; summary of the method: as §2
[12] = AUC (0 to 12 hrs) in human at 400 mg, po bid on day 1 and 200 mg, po bid on day 2 and 3 measured after 3 days; type: ADME, organism-based; design: dose 400 mg, time < 12 hr, route oral; details: plasma; summary of the method: as §1
Homo sapiens [13] = assay: Toxicity in human assessed as mortality at 400 mg, po bid on day 1 and 200 mg, po bid on day 2 and 3 measured after 3 days; type: organism-based; details: in vivo, 72 h; summary of the method: as §2
[14] = Cmax in human at 400 mg, po bid on day 1 and 200 mg, po bid on day 2 and 3 measured after 3 days; type: ADME, organism-based; design: dose 400 mg, route oral; details: in vivo; summary of the method: as §1
Homo sapiens [15] = assay: Decrease in Cmax of ritonavir in human at 400 mg, po bid on day 1 and 200 mg, po bid on day 2 and 3 followed by 7 days of washout period then treated with ritonavir 100 mg, po for 10 days followed by 200 mg, po of drug coadministered with ritonavir 100 mg, po till day 30; type: ADME, organism-based; details: in vivo
[16] = AUC (0 to 12 hrs) in human at 400 mg, po bid on day 1 and 200 mg, po bid on day 2 and 3 followed by 7 days of washout period then treated with ritonavir 100 mg, po for 10 days followed by 200 mg, po of drug coadministered with 100 mg, po ritonavir till day 30; type: ADME, organism-based; design: time < 12 hr, dose 400 mg, route oral; details: plasma; summary of the method: as §1
[17] = AUC (0 to 12 hrs) in human at 400 mg, po bid from day 11 to day 20 pretreated with placebo from day 1 to day 3 followed by washout from day 4 to day 10; type: ADME, organism-based; design: dose 400 mg, time < 12 hr, route oral; details: plasma
Summary of the method: (§3)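 Blood (7 ml) drawn on days 20 and 30 at 0.5–12 h postdose, centrifuged at 1,700 x g about 10 min at about 4°C, plasma stored at about –20°C. Validated LC/MS/MS assay; noncompartmental analysis, with Cmax and Tmax read directly from concentration-time data.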

[18] = Tmax in human at 400 mg, po bid from day 11 to day 20 pretreated with voriconazole 400 mg, po bid on day 1 and 200 mg, po bid on day 2 and 3 followed by washout from day 4 to day 10; type: ADME, organism-based; details: in vivo; summary of the method: as §3
[19] = Cmax in human at 400 mg, po bid from day 11 to day 20 pretreated with voriconazole 400 mg, po bid on day 1 and 200 mg, po bid on day 2 and 3 followed by washout from day 4 to day 10; type: ADME, organism-based; design: dose 400 mg, route oral; details: in vivo; summary of the method: as §3
[20] = Tmax in human at 400 mg, po bid from day 11 to day 20 pretreated with voriconazole 400 mg, po bid on day 1 and 200 mg, po bid on day 2 and 3 followed by washout from day 4 to day 10 followed by 400 mg, po of drug coadministered with voriconazole 200 mg, po from day 21 to day 30; type: ADME, organism-based; details: in vivo; summary of the method: as §3
[21] = Tmax in human at 100 mg, po bid from day 11 to day 20 pretreated with voriconazole 400 mg, po bid on day 1 and 200 mg, po bid on day 2 and 3 followed by washout from day 4 to day 10 followed by 100 mg, po of drug coadministered with voriconazole 200 mg, po from day 21 to day 30; type: ADME, organism-based; details: in vivo
[22] = AUC (0 to 12 hrs) in human at 100 mg, po bid from day 11 to day 20 pretreated with voriconazole 400 mg, po bid on day 1 and 200 mg, po bid on day 2 and 3 followed by washout from day 4 to day 10; type: ADME, organism-based; design: dose 100 mg, time < 12 hr, route oral; details: plasma; summary of the method: as §3
[23] = Cmax in human at 400 mg, po bid from day 11 to day 20 pretreated with placebo from day 1 to day 3 followed by washout from day 4 to day 10; type: ADME, organism-based; design: dose 400 mg, route oral; details: in vivo; summary of the method: as §3
[24] = Tmax in human at 400 mg, po bid from day 11 to day 20 pretreated with placebo from day 1 to day 3 followed by washout from day 4 to day 10; type: ADME, organism-based; details: in vivo; summary of the method: as §3
[25] = Cmax in human at 100 mg, po bid from day 11 to day 20 pretreated with voriconazole 400 mg, po bid on day 1 and 200 mg, po bid on day 2 and 3 followed by washout from day 4 to day 10 followed by 100 mg, po of drug coadministered with voriconazole 200 mg, po from day 21 to day 30; type: ADME, organism-based; design: dose 100 mg, route oral; details: in vivo; summary of the method: as §3
[26] = Cmax in human at 400 mg, po bid from day 11 to day 20 pretreated with placebo from day 1 to day 3 followed by washout from day 4 to day 10 followed by 400 mg, po of drug coadministered with placebo from day 21 to day 30; type: ADME, organism-based; design: dose 400 mg, route oral; details: in vivo; summary of the method: as §3
[27] = AUC (0 to 12 hrs) in human at 400 mg, po bid from day 11 to day 20 pretreated with voriconazole 400 mg, po bid on day 1 and 200 mg, po bid on day 2 and 3 followed by washout from day 4 to day 10 followed by 400 mg, po of drug coadministered with voriconazole 200 mg, po from day 21 to day 30; type: ADME, organism-based; design: time < 12 hr, dose 400 mg, route oral; details: plasma; summary of the method: as §3
[28] = Tmax in human at 100 mg, po bid from day 11 to day 20 pretreated with voriconazole 400 mg, po bid on day 1 and 200 mg, po bid on day 2 and 3 followed by washout from day 4 to day 10; type: ADME, organism-based; details: in vivo; summary of the method: as §3
[29] = Cmax in human at 100 mg, po bid from day 11 to day 20 pretreated with voriconazole 400 mg, po bid on day 1 and 200 mg, po bid on day 2 and 3 followed by washout from day 4 to day 10; type: ADME, organism-based; design: dose 100 mg, route oral; details: in vivo; summary of the method: as §3
[30] = AUC (0 to 12 hrs) in human at 100 mg, po bid from day 11 to day 20 pretreated with voriconazole 400 mg, po bid on day 1 and 200 mg, po bid on day 2 and 3 followed by washout from day 4 to day 10 followed by 100 mg, po of drug coadministered with voriconazole 200 mg, po from day 21 to day 30; type: ADME, organism-based; design: dose 100 mg, time < 12 hr, route oral; details: plasma; summary of the method: as §3
[31] = Tmax in human at 400 mg, po bid from day 11 to day 20 pretreated with placebo from day 1 to day 3 followed by washout from day 4 to day 10 followed by 400 mg, po of drug coadministered with placebo from day 21 to day 30; type: ADME, organism-based; details: in vivo; summary of the method: as §3
[32] = Cmax in human at 400 mg, po bid from day 11 to day 20 pretreated with voriconazole 400 mg, po bid on day 1 and 200 mg, po bid on day 2 and 3 followed by washout from day 4 to day 10 followed by 400 mg, po of drug coadministered with voriconazole 200 mg, po from day 21 to day 30; type: ADME, organism-based; design: dose 400 mg, route oral; details: in vivo; summary of the method: as §3
[33] = AUC (0 to 12 hrs) in human at 400 mg, po bid from day 11 to day 20 pretreated with voriconazole 400 mg, po bid on day 1 and 200 mg, po bid on day 2 and 3 followed by washout from day 4 to day 10; type: ADME, organism-based; design: dose 400 mg, time < 12 hr, route oral; details: plasma; summary of the method: as §3
[34] = AUC (0 to 12 hrs) in human at 400 mg, po bid from day 11 to day 20 pretreated with placebo from day 1 to day 3 followed by washout from day 4 to day 10 followed by 400 mg, po of drug coadministered with placebo from day 21 to day 30; type: ADME, organism-based; design: dose 400 mg, time < 12 hr, route oral; details: plasma; summary of the method: as §3

C[C@@H](c1ncncc1F)[C@](O)(Cn1cncn1)c1ccc(F)cc1F [VORICONAZOLE]
Tmax [1]: 1.5 h | Activity (Homo sapiens [2]): Non-toxic | Tmax [3]: 1 h | Activity (Homo sapiens [4]): Non-toxic | Tmax [5]: 1.5 h | AUC at 12 h [6]: 4250 ng·h/mL | Cmax [7]: 2810 ng/mL | Activity (Homo sapiens [8]): Non-toxic | Cmax [9]: 1220 ng/mL | Activity (Homo sapiens [10]): Non-toxic | Activity (Homo sapiens [11]): Non-toxic | AUC at 12 h [12]: 26500 ng·h/mL | Activity (Homo sapiens [13]): Non-toxic | Cmax [14]: 3360 ng/mL | Activity (Homo sapiens [15]): Non-toxic | AUC at 12 h [16]: 19500 ng·h/mL

CC(C)c1nc(CN(C)C(=O)N[C@H](C(=O)N[C@@H](Cc2ccccc2)C[C@H](O)[C@H](Cc2ccccc2)NC(=O)OCc2cncs2)C(C)C)cs1 [RITONAVIR]
AUC at 12 h [17]: 65300 ng·h/mL | Tmax [18]: 1.5 h | Cmax [19]: 10700 ng/mL | Tmax [20]: 1 h | Tmax [21]: 3 h | AUC at 12 h [22]: 7810 ng·h/mL | Cmax [23]: 10500 ng/mL | Tmax [24]: 1 h | Cmax [25]: 992 ng/mL | Cmax [26]: 10200 ng/mL | AUC at 12 h [27]: 65900 ng·h/mL | Tmax [28]: 1 h | Cmax [29]: 1410 ng/mL | AUC at 12 h [30]: 6430 ng·h/mL | Tmax [31]: 1 h | Cmax [32]: 10400 ng/mL | AUC at 12 h [33]: 68000 ng·h/mL | AUC at 12 h [34]: 58400 ng·h/mL

Source: ChEMBL document CHEMBL1137018 (Antimicrob Agents Chemother, 2007)
